Data set [1] has as its target PI3-kinase p110-delta/p85-alpha (Homo sapiens, UniProt O00329). As to the kind of experiment: Inhibition human full length PI3Kdelta catalytic subunit/p85alpha assessed as formation of PIP3 after 30 mins by europium labeled GRP-based TR-FRET assay. Format: protein-complex assay.
Data set [2] deals with T1, Phosphatidylinositol 4,5-bisphosphate 3-kinase catalytic subunit delta isoform (Homo sapiens, UniProt O00329).
T1 sequence (O00329 whole entry): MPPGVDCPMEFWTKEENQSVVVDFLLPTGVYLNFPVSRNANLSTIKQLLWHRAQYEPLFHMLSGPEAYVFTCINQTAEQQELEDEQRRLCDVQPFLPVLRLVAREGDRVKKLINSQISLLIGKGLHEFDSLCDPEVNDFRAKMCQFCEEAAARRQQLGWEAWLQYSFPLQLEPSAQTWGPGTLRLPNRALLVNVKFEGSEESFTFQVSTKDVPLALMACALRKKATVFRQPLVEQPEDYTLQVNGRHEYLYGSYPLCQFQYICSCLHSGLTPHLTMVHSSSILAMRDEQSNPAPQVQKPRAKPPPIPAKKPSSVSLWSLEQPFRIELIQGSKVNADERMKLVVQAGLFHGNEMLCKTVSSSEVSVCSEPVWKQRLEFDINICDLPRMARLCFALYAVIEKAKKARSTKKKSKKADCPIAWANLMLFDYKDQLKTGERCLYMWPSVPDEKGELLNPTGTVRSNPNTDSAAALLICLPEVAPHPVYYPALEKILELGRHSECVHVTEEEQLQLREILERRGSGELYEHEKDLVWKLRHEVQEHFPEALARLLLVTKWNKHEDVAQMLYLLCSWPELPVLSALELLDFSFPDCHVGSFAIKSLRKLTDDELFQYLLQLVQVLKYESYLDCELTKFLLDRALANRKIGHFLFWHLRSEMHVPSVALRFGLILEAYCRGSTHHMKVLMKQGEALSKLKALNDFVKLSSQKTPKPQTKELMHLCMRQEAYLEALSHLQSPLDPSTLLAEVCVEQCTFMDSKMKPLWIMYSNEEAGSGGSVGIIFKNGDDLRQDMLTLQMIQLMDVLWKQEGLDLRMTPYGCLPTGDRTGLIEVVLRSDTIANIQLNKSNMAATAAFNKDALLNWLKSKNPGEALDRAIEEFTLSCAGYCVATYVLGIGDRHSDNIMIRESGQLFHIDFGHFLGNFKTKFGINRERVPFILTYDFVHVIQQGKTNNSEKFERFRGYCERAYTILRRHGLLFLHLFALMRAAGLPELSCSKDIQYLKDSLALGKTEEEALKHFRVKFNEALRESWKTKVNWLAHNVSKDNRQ
As to the kind of experiment: Inhibition of PI3Kdelta in human whole blood assessed as basophil degranulation by measuring CD63 surface expression on CCR3 positive cells after 60 mins by flow cytometric analysis. Format: tissue-based.

Data set [3] can be described thus: Clearance in human hepatocytes at 1 uM by LC/MS/MS analysis. Format: ADME, cell-based, Hepatocyte. Summed up:
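Human hepatocytes, incubated with and without the aldehyde oxidase inhibitor raloxifene; predicted clearance calculated from turnover.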

In a further data set the test system is Hepatocyte. The experiment in a line: Clearance in rat hepatocytes at 1 uM by LC/MS/MS analysis. Format: ADME, cell-based.
A short description of data set [4]: Clearance in dog hepatocytes at 1 uM by LC/MS/MS analysis. Type of data set: ADME, cell-based, Canis lupus familiaris, Hepatocyte.
Data set [5] is described as follows: Ratio of drug level in blood to plasma in Lewis rat. The note with it: blood and plasma. Type of data set: ADME, cell-free.
A short description of data set [6]: Ratio of drug level in blood to plasma in beagle dog. Type of data set: ADME, cell-free, Canis lupus familiaris. The note with it: blood and plasma.
Data set [7] in a line: Half life in Lewis rat at 5 mg/kg, po administered through gavage measured after 24 hrs by LC/MS/MS analysis. Type of data set: ADME, organism-based. The note with it: in vivo.
Data set [8] concerns Rattus norvegicus. As to the kind of experiment: Antiarthritis activity in collagen-induced Lewis rat arthritis model assessed as reduction in ankle swelling administered bid through oral gavage for 7 days measured every day started on day 9 and continuing through day 16 of compound dosing. Type of data set: functional, organism-based. The gist of the method: (§1)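 Female Lewis rats with established collagen-induced arthritis dosed orally by gavage twice daily for 7 days (study days 10–16) with vehicle, 0.34, 1.07, 4.6 or 10 mg/kg, or dexamethasone 0.03 mg/kg; right and left ankle diameters by caliper daily, days 9–16; ankle and knee sections graded 0–5 per histopathology parameter; p < 0.05 versus arthritis + vehicle.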

Data set [9] deals with Rattus norvegicus. The experiment in a line: In vivo inhibition of PI3Kdelta in collagen-induced Lewis rat arthritis model at 0.34 mg/kg administered bid through oral gavage at 2 to 12 hrs on 3rd and 7th day of compound dosing. Format: functional. Summed up:
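Female Lewis rats with established collagen-induced arthritis got vehicle or drug by oral gavage twice daily for 7 days (study days 10–16). Blood was sampled at set times after dosing on days 3 and 7 for plasma drug levels. PI3Kδ inhibition was inferred from those levels against EC50/EC90 values from a rat whole-blood ex vivo anti-IgD (BCR)-stimulated B-cell activation assay.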

The test system of data set [10] is Rattus norvegicus. As to the kind of experiment: In vivo inhibition of PI3Kdelta in collagen-induced Lewis rat arthritis model at 1.07 mg/kg administered bid through oral gavage at 2 to 12 hrs on 3rd and 7th day of compound dosing. Format: functional. Summed up: (§2)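 CIA Lewis rats dosed orally twice daily; plasma drug levels measured in blood samples taken at set times post-dose on days 3 and 7; trough PI3Kδ inhibition estimated from EC50/EC90 of the rat whole-blood ex vivo BCR-induced B-cell activation assay.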

Data set [11] relates to Rattus norvegicus. The experiment in a line: In vivo inhibition of PI3Kdelta in collagen-induced Lewis rat arthritis model at 10 mg/kg administered bid through oral gavage at 2 to 12 hrs on 3rd and 7th day of compound dosing. Type of data set: functional. Summed up:
as §2

Data set [12] relates to Rattus norvegicus. As to the kind of experiment: Antiarthritis activity in collagen-induced Lewis rat arthritis model assessed as reduction in cartilage damage at 1.07 mg/kg administered bid through oral gavage for 7 days measured every day started on day 9 and continuing through day 16 of compound dosing relative to vehicle-treated control. Format: functional. More on the design: scale not given: the % may be the effect or the level left. Summed up: as §1

Data set [13] relates to Rattus norvegicus. As to the kind of experiment: Antiarthritis activity in collagen-induced Lewis rat arthritis model assessed as reduction of bone resorption at 1.07 mg/kg administered bid through oral gavage for 7 days measured every day started on day 9 and continuing through day 16 of compound dosing relative to vehicle-treated control. Type of data set: functional. Set-up: scale not given: the % may be the effect or the level left. The gist of the method:
as §1

For data set [14], the system named is Rattus norvegicus. The experiment in a line: Antiarthritis activity in collagen-induced Lewis rat arthritis model assessed as reduction of periosteal bone width at 1.07 mg/kg administered bid through oral gavage for 7 days measured every day started on day 9 and continuing through day 16 of compound dosing relative to vehicle-treated control. Format: functional. Set-up: scale not given: the % may be the effect or the level left. Summed up:
as §1

The test system of data set [15] is Rattus norvegicus. The experiment in a line: Antiarthritis activity in collagen-induced Lewis rat arthritis model assessed as reduction in cartilage damage administered bid through oral gavage for 7 days measured every day started on day 9 and continuing through day 16 of compound dosing. Format: functional. Summed up: as §1
Data set [16] deals with Rattus norvegicus. As to the kind of experiment: Antiarthritis activity in collagen-induced Lewis rat arthritis model assessed as reduction of periosteal bone width administered bid through oral gavage for 7 days measured every day started on day 9 and continuing through day 16 of compound dosing. Format: functional. Summed up: as §1
Data set [17] is described as follows: Tmax in Lewis rat at 1 mg/kg, iv administered via infusion over 30 mins or at 5 mg/kg, po administered via gavage by LC/MS/MS analysis. Format: ADME, organism-based. The conditions noted are these: in vivo. The gist of the method:
(§3)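 Female Lewis rats, n=3 per route; 30-min iv infusion at 1 mg/kg and oral dose at 5 mg/kg, both in 30% PEG 400/70% water; plasma concentration-time profiles sampled to 24 h; values as mean ± SD.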

A short description of data set [18]: AUCinfinity in Lewis rat at 1 mg/kg, iv administered via infusion over 30 mins or at 5 mg/kg, po administered via gavage by LC/MS/MS analysis. Format: ADME, organism-based. The conditions noted are these: in vivo. The gist of the method:
as §3

Sequence of PI3-kinase p110-delta/p85-alpha (P27986 whole entry, one chain of several, canonical isoform): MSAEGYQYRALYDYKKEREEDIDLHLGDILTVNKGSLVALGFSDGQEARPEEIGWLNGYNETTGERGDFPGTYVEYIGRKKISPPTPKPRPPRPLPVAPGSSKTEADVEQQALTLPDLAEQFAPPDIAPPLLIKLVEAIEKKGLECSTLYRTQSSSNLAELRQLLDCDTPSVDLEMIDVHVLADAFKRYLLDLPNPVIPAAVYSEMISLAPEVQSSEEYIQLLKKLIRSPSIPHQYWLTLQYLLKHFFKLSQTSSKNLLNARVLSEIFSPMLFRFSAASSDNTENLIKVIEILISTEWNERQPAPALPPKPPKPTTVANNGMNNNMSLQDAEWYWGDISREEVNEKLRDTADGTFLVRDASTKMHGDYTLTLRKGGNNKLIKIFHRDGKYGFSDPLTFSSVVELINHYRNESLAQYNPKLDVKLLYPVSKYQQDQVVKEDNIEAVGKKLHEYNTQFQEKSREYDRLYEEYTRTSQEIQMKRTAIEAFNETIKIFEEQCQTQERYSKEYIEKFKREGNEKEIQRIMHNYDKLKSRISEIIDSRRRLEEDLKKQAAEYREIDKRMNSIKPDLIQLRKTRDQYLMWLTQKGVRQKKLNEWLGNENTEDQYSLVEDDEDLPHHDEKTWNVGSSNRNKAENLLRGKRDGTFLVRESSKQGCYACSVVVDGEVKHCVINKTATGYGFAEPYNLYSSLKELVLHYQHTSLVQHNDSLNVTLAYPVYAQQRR

As usually defined, the IC50 is the point on the concentration scale where inhibition reaches its midpoint. A word on the EC50: it is the concentration at which the effect is half-maximal. Broadly, the half-life is how long it takes for the measured level to halve. One may read the inhibition in vivo as the relative decrease from the control value, in per cent. As usually defined, the ED50 is the dose at which the effect has come halfway, by size or by number of responders. For orientation: Tmax means the time from dosing to the highest level. As a reminder, the AUC(0-inf) is total exposure, with the tail of the curve extrapolated. As for `C[C@H](Nc1nc(N)nc(N)c1C#N)c1nc2cccc(F)c2c(=O)n1-c1cc(F)cc(F)c1`, the half-maximal inhibitory concentration (IC50) in [1] amounted to 2.2 nM. For the same molecule, the EC50 in data set [2] is 1 nM. The CLhep predicted at 1 µM in data set [3] was 5.67 mL/min/kg. Moreover, the CLH with Hepatocyte worked out at 23.3 mL/min/kg; in [4] it was 4.17 mL/min/kg. In addition, the blood plasma ratio in data set [5] came out at 1.4; in data set [6], 2.6. For the same molecule, the half-life in data set [7] was 3.2 h. For the same molecule, the Activity entry in the data set with Rattus norvegicus [8] was “Dose-dependent effect”; with Rattus norvegicus [12], 50%; in the data set with Rattus norvegicus [13], 63%; with Rattus norvegicus [14] it was 52%. The molecule further had an inhibition in vivo at 0.34 mg/kg in the data set on Rattus norvegicus [9] of 25%. Testing at 1.07 mg/kg with Rattus norvegicus [10] gave an inhibition in vivo of 50%. The same molecule registered an inhibition in vivo at 10 mg/kg in the data set on Rattus norvegicus [11] above 90%. In addition, the ED50 with Rattus norvegicus [15] and with Rattus norvegicus [16] was 1.5 mg/kg throughout. The Tmax in [17] was found to be 1 h. In addition, the total exposure AUC(0-inf) in data set [18] came to 17 µM·h.

The values above are taken from ChEMBL document CHEMBL3804828, “2,4,6-Triaminopyrimidine as a Novel Hinge Binder in a Series of PI3Kδ Selective Inhibitors” (J Med Chem, 2016).
